In ChEMBL document CHEMBL2429816, “Synthesis and binding affinity of new 1,4-disubstituted triazoles as potential dopamine D(3) receptor ligands” (Bioorg Med Chem Lett, 2013):
pKi: −log10 of the molar value.

Legend:
[1] = target: Dopamine receptors; D3 & D4 (Homo sapiens) (UniProt P35462+P21917); test: Selectivity ratio of Ki for cloned human dopamine D4 receptor to Ki for cloned human dopamine D3 receptor
[2] = target: T1, D(4) dopamine receptor (Homo sapiens, UniProt P21917); test: Displacement of [3H]-spiperone from cloned human dopamine D4 receptor
T1 sequence (P21917 whole entry): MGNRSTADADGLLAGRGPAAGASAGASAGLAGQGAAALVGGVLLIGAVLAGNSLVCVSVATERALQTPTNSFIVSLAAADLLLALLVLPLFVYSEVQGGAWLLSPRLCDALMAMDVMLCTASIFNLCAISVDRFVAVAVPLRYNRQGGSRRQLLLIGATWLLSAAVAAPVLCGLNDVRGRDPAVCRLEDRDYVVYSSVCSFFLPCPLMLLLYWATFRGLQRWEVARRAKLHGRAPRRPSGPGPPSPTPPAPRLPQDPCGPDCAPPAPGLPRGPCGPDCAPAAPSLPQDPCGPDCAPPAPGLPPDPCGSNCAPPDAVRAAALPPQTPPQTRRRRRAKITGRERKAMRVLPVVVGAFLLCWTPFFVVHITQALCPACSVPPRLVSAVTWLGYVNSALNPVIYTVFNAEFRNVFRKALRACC
In short: (§1)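 Competition binding at human receptor subtypes by the group's earlier procedure. Ki was calculated from displacement data by the Cheng–Prusoff equation.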

[3] = species: Homo sapiens; test: Selectivity ratio of Ki for cloned human dopamine D2 receptor to Ki for cloned human dopamine D3 receptor
[4] = target: T2, D(3) dopamine receptor (Homo sapiens, UniProt P35462); test: Displacement of [3H]-spiperone from cloned human dopamine D3 receptor; in short: as §1
T2 sequence (P35462 whole entry): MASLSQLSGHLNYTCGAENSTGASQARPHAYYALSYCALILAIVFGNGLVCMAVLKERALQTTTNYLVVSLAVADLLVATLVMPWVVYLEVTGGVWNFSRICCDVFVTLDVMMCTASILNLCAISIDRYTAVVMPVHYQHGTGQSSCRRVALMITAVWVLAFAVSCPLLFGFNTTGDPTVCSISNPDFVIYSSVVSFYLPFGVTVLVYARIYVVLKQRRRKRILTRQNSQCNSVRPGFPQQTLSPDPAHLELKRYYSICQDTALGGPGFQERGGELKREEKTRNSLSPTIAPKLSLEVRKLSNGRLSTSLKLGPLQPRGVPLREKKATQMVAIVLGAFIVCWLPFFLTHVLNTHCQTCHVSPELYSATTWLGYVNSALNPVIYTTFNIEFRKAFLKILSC

[5] = target: D(1A) dopamine receptor (Homo sapiens) (UniProt P21728); test: Displacement of [3H]-SCH23390 from cloned human dopamine D1 receptor at 1 uM relative to control
D(1A) dopamine receptor (Homo sapiens), sequence (P21728 whole entry): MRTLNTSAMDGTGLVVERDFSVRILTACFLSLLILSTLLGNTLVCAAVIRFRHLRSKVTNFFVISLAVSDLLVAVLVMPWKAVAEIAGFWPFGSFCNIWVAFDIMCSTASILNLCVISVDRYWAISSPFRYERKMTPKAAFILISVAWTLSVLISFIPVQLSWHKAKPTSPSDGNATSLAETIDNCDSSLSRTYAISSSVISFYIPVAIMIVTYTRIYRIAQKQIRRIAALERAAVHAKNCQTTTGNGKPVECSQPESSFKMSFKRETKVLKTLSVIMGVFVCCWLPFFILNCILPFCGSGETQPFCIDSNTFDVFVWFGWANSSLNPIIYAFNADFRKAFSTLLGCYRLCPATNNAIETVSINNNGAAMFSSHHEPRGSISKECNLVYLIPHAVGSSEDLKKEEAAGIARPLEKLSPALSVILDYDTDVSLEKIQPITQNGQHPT
In short: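 Competition binding at the human D1 receptor. Compounds with little affinity are reported as percent inhibition at the highest concentration tested.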

[6] = target: D(2) dopamine receptor (Homo sapiens, UniProt P14416); test: Displacement of [3H]-spiperone from cloned human dopamine D2 receptor; in short: as §1
D(2) dopamine receptor, sequence (P14416 whole entry): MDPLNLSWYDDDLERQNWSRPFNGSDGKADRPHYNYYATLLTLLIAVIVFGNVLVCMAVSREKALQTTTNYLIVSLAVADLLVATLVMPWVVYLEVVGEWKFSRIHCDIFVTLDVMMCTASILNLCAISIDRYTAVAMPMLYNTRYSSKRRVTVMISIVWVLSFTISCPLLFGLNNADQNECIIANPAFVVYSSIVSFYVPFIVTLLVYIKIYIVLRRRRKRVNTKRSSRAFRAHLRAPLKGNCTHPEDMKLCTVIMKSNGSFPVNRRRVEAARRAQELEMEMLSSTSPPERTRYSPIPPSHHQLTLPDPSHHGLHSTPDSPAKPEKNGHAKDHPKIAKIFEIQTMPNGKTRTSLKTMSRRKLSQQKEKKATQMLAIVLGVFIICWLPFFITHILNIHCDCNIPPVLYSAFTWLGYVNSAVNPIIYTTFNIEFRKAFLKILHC

[7] = species: Homo sapiens; test: Selectivity ratio of Ki for dopamine D2 receptor (unknown origin) to Ki for dopamine D3 receptor (unknown origin)
In short: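 Radioligand competition binding at human D2 and D3 receptors. Ki was derived from displacement data using the Cheng–Prusoff equation. The selectivity value is the D2 Ki divided by the D3 Ki.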

[8] = target: T2, D(3) dopamine receptor; test: Antagonist activity at human dopamine D3 receptor assessed as [35S]GTPgammaS binding preincubated for 15 mins followed by [35S]GTPgammaS addition measured after 40 mins; type: functional
[9] = target: D(3) dopamine receptor (Rattus norvegicus, UniProt P19020); test: Displacement of [3H]spiperone from rat dopamine D3 receptor expressed in sf9 cells after 60 mins
D(3) dopamine receptor (Rattus norvegicus, UniProt P19020), sequence (P19020 whole entry): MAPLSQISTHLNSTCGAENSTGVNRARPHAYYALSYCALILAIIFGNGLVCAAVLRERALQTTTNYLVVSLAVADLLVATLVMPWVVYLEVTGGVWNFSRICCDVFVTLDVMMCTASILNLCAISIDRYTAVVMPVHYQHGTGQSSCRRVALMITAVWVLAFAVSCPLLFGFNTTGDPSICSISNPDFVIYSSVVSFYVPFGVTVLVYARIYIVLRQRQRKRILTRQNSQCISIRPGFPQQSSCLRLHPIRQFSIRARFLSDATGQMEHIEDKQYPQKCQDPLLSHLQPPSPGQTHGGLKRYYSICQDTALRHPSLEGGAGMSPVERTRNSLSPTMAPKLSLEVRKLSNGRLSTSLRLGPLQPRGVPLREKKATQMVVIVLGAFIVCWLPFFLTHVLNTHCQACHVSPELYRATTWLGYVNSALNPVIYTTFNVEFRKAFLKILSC

[10] = target: Dopamine receptor D2 and D3 (Rattus norvegicus) (UniProt P19020+P61169); test: Selectivity ratio of Ki for rat dopamine D2 receptor to Ki for rat dopamine D3 receptor
Dopamine receptor D2 and D3 (Rattus norvegicus), sequence (P19020 whole entry, looked up): as the sequence (P19020 whole entry) above
Dopamine receptor D2 and D3 (Rattus norvegicus), sequence (P61169 whole entry, looked up): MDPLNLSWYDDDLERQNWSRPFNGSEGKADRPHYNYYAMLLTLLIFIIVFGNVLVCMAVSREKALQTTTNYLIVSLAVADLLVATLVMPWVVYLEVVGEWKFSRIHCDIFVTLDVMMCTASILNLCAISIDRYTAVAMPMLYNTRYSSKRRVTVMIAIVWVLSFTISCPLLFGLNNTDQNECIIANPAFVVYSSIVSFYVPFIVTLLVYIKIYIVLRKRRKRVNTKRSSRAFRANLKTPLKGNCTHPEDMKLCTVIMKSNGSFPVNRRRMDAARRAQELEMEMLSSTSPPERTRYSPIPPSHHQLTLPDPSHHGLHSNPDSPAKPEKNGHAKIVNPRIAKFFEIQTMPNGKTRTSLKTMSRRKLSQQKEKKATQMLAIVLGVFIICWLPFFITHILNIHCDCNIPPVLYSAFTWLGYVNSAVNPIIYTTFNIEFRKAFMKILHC

Dopamine receptors; D3 & D4 (Homo sapiens), sequence (P35462 whole entry, looked up, one chain of several): as the sequence (P35462 whole entry) above

Row | Structure (SMILES) | Ratio Ki [1] | pKi [2] | Ratio Ki [3] | pKi [4] | inhibition [5] | pKi [6] | Kb [8] | pKi [9] | Ratio Ki [10] | Ratio Ki [7]
1 | COc1ccccc1N1CCN(CCCCn2cc(-c3cccnc3)nn2)CC1 | 14.3 | 5.72 | 1.4 | 6.88 | 40.9% | 6.74 |  |  |  | 
2 | CCCN[C@H]1CCc2nc(N)sc2C1 [PRAMIPEXOLE] |  |  |  |  |  |  |  |  |  | 72
3 | COc1ccccc1N1CCN(CCCCn2cc(-c3ccc(N)cc3)nn2)CC1 | 197 | 6.27 | 73.6 | 8.57 | 38.4% | 6.70 | 1.4 nM |  |  | 
4 | COc1ccccc1N1CCN(CCCCn2cc(-c3ccc(Br)cc3)nn2)CC1 | 3.5 | 6.41 | 2 | 6.96 | 44.3% | 6.64 |  |  |  | 
5 | NC(=O)c1cccc(N2CCN(CCCCNC(=O)c3ccc(Br)cc3)CC2)c1 |  |  |  |  |  |  |  | 8.80 | 1800 | 

Continued by rising pKi [2], values first:

Row | Ratio Ki [1] | pKi [2] | Ratio Ki [3] | pKi [4] | inhibition [5] | pKi [6] | Kb [8] | pKi [9] | Ratio Ki [10] | Structure (SMILES) | Ratio Ki [7]
6 | 7.9 | 6.19 | 2.8 | 7.09 | 39.4% | 6.64 |  |  |  | COc1ccccc1N1CCN(CCCCn2cc(-c3ccccc3)nn2)CC1 | 
7 | 3.2 | 6.37 | 1 | 6.87 | 50% | 6.86 |  |  |  | COc1ccccc1N1CCN(CCCCn2cc(-c3ccc(-c4cnco4)cc3)nn2)CC1 | 
8 | 9.8 | 6.40 | 5.3 | 7.40 | 44.3% | 6.67 |  |  |  | COc1ccc(-c2cn(CCCCN3CCN(c4ccccc4OC)CC3)nn2)cc1 | 
